Measurements taken from ChEMBL document CHEMBL1146529, “Isolations of N-methyl-D-aspartic acid-type glutamate receptor ligands from Micronesian sponges” (J Nat Prod, 2003).
Active and inactive are the calls of the source. No cut-off for these calls is given here.

Assays:
[1] = molecular target: Glutamate NMDA receptor; test: Displacement of [3H]CGP39653 from NMDA receptor in Sprague-Dawley rat brain membrane; type: cell membranes
Method in brief: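 Synaptic membranes were prepared from Sprague-Dawley rats (200-220 g). The assay used 2 nM [3H]CGP39653 to label the NMDA site, incubated at 4 °C for 1 h in 5 mM Tris-HCl (pH 7.7). Inhibition of labelled-ligand binding gave the IC50.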

[2] = system: Mus musculus; test: Agonist activity at NMDA receptor assessed as induction of convulsive behavior in intracerebroventricular dosed ddY mouse; type: functional
Method in brief: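 Male ddY mice (15-20 g, 4-6 weeks old) received intracerebroventricular injections. More than three animals were used per dose. ED50 (pmol/mouse) was derived from dose-response curves.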

[3] = system: Kainate-type glutamate receptor (Rattus norvegicus); test: Displacement of [3H]kanic acid from kainate receptor in Sprague-Dawley rat brain membrane
[4] = system: AMPA-type glutamate receptor (Rattus norvegicus); test: Displacement of [3H]AMPA from AMPA receptor in Sprague-Dawley rat brain membrane
[5] = system: Mus musculus; test: Induction of convulsive behavior in icv dosed ddY mouse assessed as hyperactivie and stereotypical behaviors at 33 pmol; type: functional, organism-based
[6] = system: Mus musculus; test: Agonist activity at NMDA receptor assessed as induction of violent convulsive behavior in intracerebroventricular dosed ddY mouse at 145 pmol; type: functional, organism-based

IC50 [1] [nM]	Activity [3]	Activity [4]	Compound	Activity [2]	ED50 [2] [pmol]	Activity [5]	Activity [6]
214	inactive	inactive	O=C(O)[C@@H]1C[C@@H](OS(=O)(=O)O)CCN1	Dose-dependent effect	20		
83	inactive	inactive	O=C(O)[C@@H]1C[C@@H](OS(=O)(=O)O)[C@H](O)CN1 [CRIBRONIC ACID]	Dose-dependent effect	29	Active	Active
